Measurements collected from several papers.
Protocols differ between the studies behind these lines.
Cell line: HEK293
Effect on: cell growth or viability

SMILES | technique | tested at | time | measurement | value
NC1=CC2=NCCc3c[nH]c(c32)C1=O | MTT | – | 72 h | CC50 | 0.1 µM
CCCc1cc(=O)oc2cc(OCc3cc(=O)c(O)co3)ccc12 | CCK-8 | 36 µM | 24 h | viability | 94%
COC1=CC2=[N+](C)CCc3c[nH]c(c32)C1=O | MTT | – | 72 h | CC50 | 12.5 µM
Cc1ccc(Cn2cc(C(=O)N/N=C/c3ccc([N+](=O)[O-])s3)c(=O)c3cc(Cl)c(Cl)cc32)cc1 | resazurin | – | 48 h | CC50 | > 20 µM
O=C1C(NCCc2c[nH]c3ccccc23)=CC2=NCCc3c[nH]c1c32 | MTT | – | 72 h | CC50 | 3.1 µM
O=C(Nc1cccc([N+](=O)[O-])c1)c1ccccc1 | resazurin | – | 48 h | CC50 | > 20 µM
COc1ccc2c(c1)c(=O)c(C(=O)NN)cn2Cc1ccc(C)cc1 | resazurin | – | 48 h | CC50 | > 20 µM
O=C(Nc1ccc(Cl)c(Cl)c1)c1cccc(C(F)(F)F)c1 | resazurin | – | 48 h | CC50 | 10.1 µM
COc1ccccc1C(=O)/C=C/c1cn(Cc2cn(-c3ccnc4cc(Cl)ccc34)nn2)c2ccccc12 | MTT | 100 µM | 24 h | viability | > 90%
O=C(Nc1ccc(C(F)(F)F)cc1)c1cccc(C(F)(F)F)c1 | resazurin | – | 48 h | CC50 | 9.25 µM
Cn1cc2c3c1C(=O)C(NCCc1ccc(O)cc1)=CC3=[N+](C)CC2 | MTT | – | 72 h | CC50 | 0.23 µM
O=C(N/N=C/c1ccc([N+](=O)[O-])o1)c1cn(Cc2ccccc2)c2ccccc2c1=O | resazurin | – | 48 h | CC50 | > 20 µM
O=C(Nc1cccc([N+](=O)[O-])c1)c1ccc(C(F)(F)F)cc1 | resazurin | – | 48 h | CC50 | > 20 µM
Cc1ccc(Cn2cc(C(=O)NN)c(=O)c3cc(Oc4ccccc4)ccc32)cc1 | resazurin | – | 48 h | CC50 | > 20 µM
O=C(Nc1ccc([N+](=O)[O-])cc1)c1ccc(F)cc1 | resazurin | – | 48 h | CC50 | > 20 µM
